The subject of data set [1] is A549. Put plainly: Antiproliferative activity against human A549 cells after 5 days by EZMTT reagent-based assay relative to control. The data set is classed as functional.
The target of data set [2] is T1, Glutaminase kidney isoform, mitochondrial (Homo sapiens, UniProt O94925).
T1 sequence (O94925 whole entry): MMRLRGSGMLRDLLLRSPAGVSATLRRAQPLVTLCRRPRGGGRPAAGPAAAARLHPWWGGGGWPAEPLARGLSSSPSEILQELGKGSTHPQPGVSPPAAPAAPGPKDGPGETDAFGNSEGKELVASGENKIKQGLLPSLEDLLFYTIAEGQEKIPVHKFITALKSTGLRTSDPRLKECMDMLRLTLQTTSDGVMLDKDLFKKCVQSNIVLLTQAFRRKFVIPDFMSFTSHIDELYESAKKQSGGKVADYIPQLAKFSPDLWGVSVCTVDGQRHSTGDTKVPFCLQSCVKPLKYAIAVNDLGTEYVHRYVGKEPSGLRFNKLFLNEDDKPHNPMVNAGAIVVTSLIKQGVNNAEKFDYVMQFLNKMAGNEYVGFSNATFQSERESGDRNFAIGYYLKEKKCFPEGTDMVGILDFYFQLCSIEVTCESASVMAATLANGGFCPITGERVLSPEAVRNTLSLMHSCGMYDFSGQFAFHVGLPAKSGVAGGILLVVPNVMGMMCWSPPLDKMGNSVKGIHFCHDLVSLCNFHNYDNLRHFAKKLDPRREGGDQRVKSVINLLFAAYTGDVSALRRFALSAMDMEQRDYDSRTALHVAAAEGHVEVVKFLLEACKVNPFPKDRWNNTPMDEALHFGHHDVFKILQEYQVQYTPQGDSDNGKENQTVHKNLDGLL
Put plainly: Inhibition of human KGA preincubated for 15 to 30 mins followed by substrate addition and measured after 3 to 4 hrs by GDH-EZMTT reagent-based GDH coupled assay.

Data set [3] concerns A549. Briefly: Antiproliferative activity against human A549 cells after 5 days by EZMTT reagent-based assay. The data set is classed as functional, cell-based. To be noted: A549, 120 h.
A short description of data set [4]: Inhibition of GDH (unknown origin) using NADP+ and glutamate as substrate preincubated for 0.5 hrs followed by substrate addition and measured after 1 hr by EZMTT reagent-based UV-Vis absorbance assay. More on the design: species or system Homo sapiens.
A short description of data set [5]: Metabolic stability in mouse liver microsomes at 50 uM after 4 hrs in presence of NADPH by HPLC analysis. The data set is classed as ADME, Microsome. To be noted: read-out: Stability. The essentials: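 Compound was incubated with mouse liver microsomes for 4 h, with coumarin as the control. The remaining level was quantified by HPLC using UV absorbance at 254 nm.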

Data set [6] deals with A549. Briefly: Induction of ROS generation in human A549 cells at 10 uM after 12 hrs by DCFH-DA staining-based fluorescence microscopic analysis. The data set is classed as functional, cell-based. The essentials:
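A549 cells were seeded at 10000 per well and exposed to compound at 0, 3 or 10 µM for 12 h. ROSUP at 100 µg/ml served as the positive control, alongside untreated cells. ROS was then assessed.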

Data set [7] has as its system CAKI-1. Put plainly: Antiproliferative activity against human Caki1 cells after 5 days by EZMTT reagent-based assay. The data set is classed as functional, cell-based. To be noted: CAKI-1, 120 h.
Data set [8] can be described thus: Drug uptake in human Caki1 cells up to 2 uM after 24 hrs without gold nanoparticles by microspectrometric analysis based Raman spectra assay. The data set is classed as ADME, cell-based. To be noted: caki-1, 24 h.
Data set [9] relates to HCT-116. Put plainly: Antiproliferative activity against human HCT116 cells after 5 days by EZMTT reagent-based assay relative to control. The data set is classed as functional.
For data set [10], the system named is H22. Briefly: Antiproliferative activity against mouse H22 cells after 5 days by EZMTT reagent-based assay relative to control. The data set is classed as functional.
The test system of data set [11] is HCT-116. Briefly: Antiproliferative activity against human HCT116 cells after 5 days by EZMTT reagent-based assay. The data set is classed as functional, cell-based. To be noted: HCT-116, 120 h.
Data set [12] has as its system H22. Briefly: Antiproliferative activity against mouse H22 cells after 5 days by EZMTT reagent-based assay. The data set is classed as functional, cell-based. To be noted: H22, 120 h.
Data set [13] can be described thus: Drug uptake in human Caki1 cells after 24 hrs using gold nanoparticles by microspectrometric based Raman spectra assay. The data set is classed as ADME, cell-based. To be noted: caki-1, 24 h. The procedure, abridged:
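Compound was premixed 1:1 with nanogold particles, at up to 2 µM. Glutamine-dependent Caki-1 cells were treated for 3, 9, 16 and 24 h, then SERS spectra were collected. Signal at 1352 cm^-1 served as the compound marker for cellular concentration.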

For data set [14], the system named is CAKI-1. Put plainly: Antiproliferative activity against human Caki1 cells after 5 days by EZMTT reagent-based assay relative to control. The data set is classed as functional.

Each structure is given as a SMILES string. Active and inactive are the calls of the source. No cut-off for these calls is given here.

By IC50 is commonly meant the concentration that gives 50% inhibition.

For `O=C(Nc1nnc(CCSCCc2nnc(NC(=O)C34CC5CC(CC(C5)C3)C4)[se]2)[se]1)C12CC3CC(CC(C3)C1)C2`, the Imax in data set [1] is on record as 0%. The IC50 is 1700 nM in [2], more than 13000 nM in [3] and more than 13000 nM in [4].

Turning to `Nc1nnc(CCSCCc2nnc(NC(=O)Cc3ccccc3)[se]2)[se]1`, the figures for the IC50 in data set [2], in data set [3] and in [4] were 2800 nM, more than 13000 nM and more than 13000 nM, respectively.

Consider `O=c1ccc2ccccc2o1` [COUMARIN], for which, in data set [5], the remaining at 4 h, 50 µM worked out at 14%.

`Nc1nnc(CCSCCc2nnc(NC(=O)CC34CC5CC(CC(C5)C3)C4)[se]2)[se]1` displayed an Imax in [1] of 60%. For the same compound, the IC50 was 300 nM in data set [2], 5000 nM in data set [3] and more than 13000 nM in [4].

For `Cn1ccc(CC(=O)Nc2nnc(CCSCCc3nnc(NC(=O)Cc4ccn(C)c4)[se]3)[se]2)c1`, in data set [1], the Imax turned out to be 82%. In addition, the IC50 is 1000 nM in data set [3] and more than 13000 nM in data set [4].

In data set [1], `O=C(Cc1cccc(OC(F)(F)F)c1)Nc1ccc(CCCCc2nnc(NC(=O)Cn3cc(F)c(=O)[nH]c3=O)[se]2)nn1` registered an Imax of 91%. The results for the IC50 in data set [2], in data set [3] and in data set [4] were 20 nM, 460 nM and more than 13000 nM, respectively. The outcome in data set [6] was Active.

`Cn1ccc(CC(=O)Nc2nnc(CCSCCc3nnc(N)[se]3)[se]2)c1`: the IC50 was 2100 nM in data set [2], more than 13000 nM in data set [3] and more than 13000 nM in [4].

On to `Cn1ccc(CC(=O)Nc2nnc(CCSCCc3nnc(NC(=O)Cc4ccn(C)c4)s3)s2)c1`, for which, in data set [1], the Imax is reported as 80%. In addition, the half-inhibitory concentration (IC50) was 2200 nM in [3] and more than 13000 nM in data set [4].

Turning to `Cn1cc(CC(=O)Nc2nnc(CCSCCc3nnc(NC(=O)Cc4cn(C)c5ccccc45)[se]3)[se]2)c2ccccc21`, the IC50 in data set [7] is 400 nM; in data set [3], 110 nM; in [11], 320 nM; in [12] it was 1380 nM; in data set [4], more than 13000 nM. Also, the Imax in data set [1] is reported as 81%; in data set [9], 94%; in data set [10] it was 71%; in data set [14], 87%. In addition, the values for the Drug uptake result in data set [8] and in [13] were “Not Active” and “Dose-dependent effect”, respectively.

Take `O=c1c2ccccc2[se]n1CCCCCCn1[se]c2ccccc2c1=O`: the 50% inhibitory concentration (IC50) turned out to be 1290 nM in data set [7], 2170 nM in [11] and 840 nM in data set [12]. Also, the Imax in [9], in [10] and in data set [14] was 100% in each case.

Turning to `COc1ccc(Nc2nnc(CCSCCc3nnc(Nc4ccc(OC)cc4)[se]3)[se]2)cc1`, the Imax in data set [1] is given as 0%. The IC50 in data set [2], in data set [3] and in data set [4] was more than 13000 nM throughout.

Turning to `c1ccc(CCNc2nnc(CCSCCc3nnc(NCCc4ccccc4)[se]3)[se]2)cc1`, in data set [1], the Imax is given as 0%. The IC50 in data set [2], in [3] and in data set [4] was more than 13000 nM in each case.

On to `c1ccc(CNc2nnc(CCSCCc3nnc(NCc4ccccc4)[se]3)[se]2)cc1`, for which the Imax in [1] was 0%. In addition, the IC50 in data set [2], in data set [3] and in data set [4] was more than 13000 nM each time.

As to `Cn1ccc(CC(=O)Nc2nnc(CCSCCc3nnc(N)s3)s2)c1`, the IC50 in data set [2] was 5100 nM; in data set [3] it was more than 13000 nM; in [4], more than 13000 nM.

With `Nc1nnc(CCSCCc2nnc(NC(=O)Cc3ccccc3)s2)s1`, the IC50 in data set [3] and in [4] was more than 13000 nM in each case.

Turning to `Nc1nnc(CCSCCc2nnc(NC(=O)C34CC5CC(CC(C5)C3)C4)[se]2)[se]1`, the Imax in data set [1] amounted to 0%. The IC50 in data set [2] was 8000 nM; in data set [3], more than 13000 nM; in data set [4], more than 13000 nM.

In turn, `O=C(Cc1ccccc1)Nc1nnc(CCSCCc2nnc(NC(=O)Cc3ccccc3)[se]2)[se]1` registered an Imax in data set [1] of 82%. The figures for the 50% inhibitory concentration (IC50) in data set [3] and in data set [4] were 230 nM and more than 13000 nM, respectively.

As for `Cn1cc(CC(=O)Nc2nnc(CCSCCc3nnc(N)s3)s2)c2ccccc21`, the IC50 in [2] was 1400 nM; in data set [3] it was more than 13000 nM; in [4], more than 13000 nM.

With `O=C(Cc1ccccc1)Nc1nnc(CCSCCc2nnc(NC(=O)Cc3ccccc3)s2)s1`, the IC50 was 1160 nM in data set [7], 420 nM in [3], 540 nM in [11] and more than 13000 nM in [4]. Moreover, the Imax is reported as 72% in [1], 69% in data set [9], 29% in data set [10] and 73% in data set [14].

With `Cn1cc(CC(=O)Nc2nnc(CCSCCc3nnc(N)[se]3)[se]2)c2ccccc21`, the IC50 is 1100 nM in [2], more than 13000 nM in data set [3] and more than 13000 nM in [4]. For the same compound, the values for the Drug uptake entry in data set [8] and in [13] were “Not Active” and “Dose-dependent effect”, respectively.

In data set [1], `Nc1nnc(CCCCc2nnc(NC(=O)Cc3ccccc3)s2)s1` registered an Imax of 0%. In addition, the IC50 in data set [2], in data set [3] and in data set [4] was more than 13000 nM each time.

For the compound `Cn1cc(CC(=O)Nc2nnc(CCCCc3ccc(NC(=O)Cc4cccc(OC(F)(F)F)c4)nn3)[se]2)c2ccccc21`, the IC50 in data set [7] was 14 nM; in data set [3], 17 nM; in data set [11] it was 9 nM; in data set [12], more than 10000 nM; in data set [4] it was more than 13000 nM. Further, the Imax in [1] is 80%; in data set [9] it was 92%; in data set [10], 10%; in data set [14] it was 90%.

With `Cn1cc(CC(=O)Nc2nnc(CCSCCc3nnc(NC(=O)Cc4cn(C)c5ccccc45)s3)s2)c2ccccc21`, the IC50 in [7] was 3920 nM; in [3], 2900 nM; in data set [11], 2200 nM; in data set [12], more than 10000 nM; in [4], more than 13000 nM. Besides, the Imax in data set [1] is on record as 80%; in data set [9], 93%; in data set [10], 42%; in [14], 85%. Moreover, the Drug uptake result in data set [8] is “Not Active”; in data set [13], “Dose-dependent effect”.

(Values after ChEMBL document CHEMBL4368901 (J Med Chem, 2019).)
